Compound activity: PubChem, The Scripps Research Institute Molecular Screening Center
PKA-R2B activ – activates the human PKA-R2B holoenzyme complex; PKA-R2B holoenzyme dissociation, Cy5-IP20 fluorescence polarization; R2B truncated from residue 108, S112A mutant; 0% DMSO only, 100% 113 µM cGMP; P22694+P31323; 340,000 compounds, 0.079% hits; AID 504700; activation, % at 11.4 µM;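 active = activation above a cutoff set at the mean over all compounds plus 3 SD, cut at about 18% in these data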;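 note: higher means more holoenzyme dissociation and a rise in polarization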
PKA-R1A act – activates the PKA-R1A holoenzyme complex; PKA-R1A dissociation, Cy5-IP20 fluorescence polarization; scaled: DMSO 0%, 113 µM cGMP 100%; 340,000 compounds, 0.083% hits; AID 504707; activation, % at 11.4 µM;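 active = percent activation above the mean of all tested compounds plus 3 SD, cut at about 19% in these data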;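 note: higher means more PKAc released from R1A so a rise in polarization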
proCasp3 act – procaspase-3 (human) activation. 330,000 compounds, 0.11% hits. AID 463141. recombinant procaspase-3 D3A, Ac-DEVD-pNA absorbance 405 nm. P42574. activation, % at 8.5 µM;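 active = activation above the mean of all tested compounds plus 3 SD, cut at about 21% in these data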;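 note: 0% = DMSO alone and 100% = DMSO wells spiked with extra 5 µM PC-3 D3A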
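System: Procaspase-3 D3A mutant. Medium: Zinc-free 300 mM NaCl, 50 mM HEPES, 0.01% Triton X-100. Schedule: 1 h preincubation plus 2 h reaction at 25 °C. Measured by: 405 nm absorbance of p-nitroaniline, reads at 0 and 120 min. Read-out: percent activation relative to control range.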
proCasp7 act – counter-screen: procaspase-7 (human) activation | 330,000 compounds, 0.093% hits | activation, % at 8.5 µM | recombinant procaspase-7, Ac-DEVD-pNA absorbance 405 nm; D23A/D198A/D206A triple mutant, cannot self-cleave; scale: DMSO 0, 5 µM enzyme 100 | P55210;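 active = percent activation above the screen-wide mean plus 3 SD, cut at about 25% in these data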
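System: Procaspase-7 triple mutant (PC-7 D3A); measure: % activation from two-timepoint absorbance difference, scaled to controls; times: 1 h compound preincubation, 2 h substrate cleavage, 25 °C; also added: Ac-DEVD-pNA substrate, 400 µM as added; measured by: Epi-absorbance of released pNA at 405 nm, two timepoints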
R2B FP artifact – FP assay interference, PKA-R2B counter-screen. shares compounds with PKA-R2B activ. FP artifact counterscreen, fluorescence polarization. activation, % at 11.4 µM. 270 compounds, 6% hits. AID 504796; in the data active = activation above about 20%;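 note: Cy5 labelled IP20 peptide probe with compound but no PKA protein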
PKA-R2B confirm – confirmation of human PKA-R2B complex activators; shares compounds with PKA-R2B activ; fluorescence polarization, activation; activation, % at 11.4 µM; 270 compounds, 9% hits; AID 504797; in the data active = activation above about 19%
R1A FP artifact – FP assay interference, PKA-R1A counter-screen; shares compounds with PKA-R1A act; Cy5-IP20 peptide alone, fluorescence polarization artifact counterscreen; activation, % at 11.4 µM; 280 compounds, 7% hits;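 active = mean activation over triplicate runs exceeds the adjusted cutoff derived for the parent primary screen, cut at about 19% in these data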;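 note: no PKA protein present so any polarization rise reflects compound interference; 0% = tracer peptide mix alone and 100% = mix with added PKA catalytic subunit; higher means stronger polarization artifact and likely false positive in parent screen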
PKA-R1A confirm – PKA-R1A complex activation, confirmation. shares compounds with PKA-R1A act. Cy5-IP20 fluorescence polarization, PKA-R1A holoenzyme dissociation. activation, % at 11.4 µM. 280 compounds, 9% hits;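 active = mean activation over replicate wells exceeds the adjusted hit threshold taken from the earlier primary screen, cut at about 20% in these data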;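 note: 0% = holoenzyme mix with DMSO only and 100% = cGMP-activated control wells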
Target sequence (P00514 whole entry, looked up): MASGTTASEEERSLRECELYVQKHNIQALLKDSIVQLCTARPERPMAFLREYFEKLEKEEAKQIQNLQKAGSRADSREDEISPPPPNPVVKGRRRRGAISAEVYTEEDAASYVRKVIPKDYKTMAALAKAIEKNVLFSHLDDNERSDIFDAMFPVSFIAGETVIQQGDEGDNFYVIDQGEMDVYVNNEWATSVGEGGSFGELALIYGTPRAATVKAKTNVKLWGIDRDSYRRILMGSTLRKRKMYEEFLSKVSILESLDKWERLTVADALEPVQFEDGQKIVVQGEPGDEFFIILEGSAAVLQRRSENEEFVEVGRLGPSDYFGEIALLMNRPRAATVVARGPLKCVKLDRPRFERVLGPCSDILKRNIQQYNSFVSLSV
* hit, by the source's call; . = no result given. Shown are actives, neighbours in structure and some others; about 0.29% of the full set was active somewhere.

SMILES	PKA-R2B activ	PKA-R1A act	proCasp3 act	proCasp7 act	R2B FP artifact	PKA-R2B confirm	R1A FP artifact	PKA-R1A confirm
C/C(=N/NC(=O)c1cccs1)c1ccc(NC(=O)COc2ccc(Cl)cc2)cc1	2	19*	-5	-1	.	.	4	5
CN(C)c1nc(N2CCN(c3ccccc3)CC2)c(C#N)c(=O)o1	-2	-8	-1	-7	.	.	.	.
CCOc1ccccc1N(C(=O)c1snc(C(N)=O)c1N)C(C(=O)NCc1ccccc1)c1ccc(O)cc1 (stereo not given)	-2	-6	.	.	.	.	.	.
O=C(CCc1nnc2ccc(NCc3ccccc3Cl)nn12)NC1CCCC1	5	0	12	6	.	.	.	.
O=C(NC(=S)Nc1cccc2[nH]ncc12)c1ccccc1	-4	-5	-9	-15	.	.	.	.
CCc1cc(C(=O)OC)c(NC(=O)CC2NCCNC2=O)s1 (stereo not given)	7	25*	-1	13	.	.	5	3
CCOP(=O)(OCC)c1nc(-c2cccc3ccccc23)oc1NCc1ccccc1	-2	1	19	20	.	.	.	.
C=CCN(CCNP(=O)(OCC)OCC)CP(=O)(OCC)OCC	20*	16	7	-1	4	0	.	.
COc1cccc(C(=O)NC(=S)Nc2ccccc2N2CCCC2)c1	1	0	-6	-12	.	.	.	.
Cc1c(CC(=O)N2CCN(C(=O)C3COc4ccccc4O3)CC2)c(=O)oc2cc(O)cc(O)c12 (stereo not given)	-12	-18	16	17	.	.	.	.
CC(C)Oc1cccc(C(=O)NC(=S)Nc2ccccc2N2CCOCC2)c1	-3	19*	-3	1	.	.	-4	-3
O=C(N/N=C/C=C\c1ccccc1[N+](=O)[O-])c1ccco1	-9	-16	5	4	.	.	.	.
O=C(CCSCCC(=O)NCC1CCCO1)NCC1CCCO1 (stereo not given)	20*	-2	-6	7	4	0	.	.
CCOC(=O)/C(=N\Nc1ccc(Br)cc1)N1CCN(c2ccccc2OC)CC1	21*	-2	.	.	1	3	.	.
CCCC1Nc2ccc(C(=O)O)cc2C2C=CCC12 (stereo not given)	19*	23*	0	-15	21*	20*	21*	24*
COc1ccc2oc(C(=O)OCC(=O)Nc3ccc(NC(C)=O)cc3)c(C)c2c1	25*	20*	15	4	8	13	8	13
Cc1ccsc1CNC1CCCCC1	-2	0	9	5	.	.	.	.
CCC1=NN2C(=N)/C(=C/c3ccc(OS(=O)(=O)c4ccccc4)cc3)C(=O)N=C2S1	29*	22*	2	2	23*	23*	23*	28*
Cc1ccccc1COc1ccc2oc(C)c(C(=O)O)c2c1	42*	43*	3	11	60*	70*	60*	67*
CN(Cc1ccccc1)c1ccc(C(CC(N)=O)NC(=O)c2ccc(Br)cc2)cc1[N+](=O)[O-] (stereo not given)	8	25*	4	-13	.	.	19*	19*
N#Cc1c(-c2ccco2)cc(-c2ccccc2)[nH]c1=O	-4	-4	3	-5	.	.	.	.
O=C(CSc1nc2[nH]c(=O)cc(O)c2s1)NCCc1ccccc1	-6	-16	.	.	.	.	.	.
Cc1coc2c(C)c3oc(=O)c(CCC(=O)NCCCN4CCCC4=O)c(C)c3cc12	2	-8	2	-6	.	.	.	.
Cc1oc2ccc(OCc3ccccc3F)cc2c1C(=O)O	-9	-2	0	9	.	.	.	.
Cn1c(N)c(C(=O)COC(=O)CCc2nc3ccccc3s2)c(=O)n(C)c1=O	2	-1	4	6	.	.	.	.
